Bioassay records from PubChem.
PglD DTNB: C. jejuni PglD acetyltransferase inhibitors, primary screen, biochemical, DTNB colorimetric, single point | UDP-N-acetylbacillosamine N-acetyltransferase PglD (Campylobacter jejuni) | purified PglD enzyme, DTNB colorimetric CoA detection | inhibition, % at 12.5 µM | actives 0.098% (n = 360,000); in the data active means inhibition above about 16%, passing the limit was not always enough
FN deposit inh: inhibitors of fibronectin matrix deposition, primary screen, AH1F cells, Alexa488-fibronectin fluorescence, plate reader. AH1F fibroblasts, overnight. AID 743247, 2014. inhibition, % at 12.6 µM. actives 0.086% (n = 350,000);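 active means mean inhibition across replicates of 30% or more, regardless of how many single replicates reach that level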
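Assay system: AH1F fibroblasts assembling fluorescent fibronectin matrix; Amount: 10000 AH1F cells per well; Buffer or medium: DMEM, 2% serum; Probe or stimulus: Alexa488-fibronectin, 24 nM final in well; Doses: single compound dose, delivered by pin transfer; Incubation: 1 h adhesion, overnight exposure; Measured by: fluorescence 485/525 nm; Read-out: fibronectin deposition inhibition.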
S100A4 inh HTS: inhibitors of S100A4-myosin IIA peptide binding, primary screen, biochemical, fluorescence polarization, TAMRA-MyoIIA peptide; actives 0.14% (n = 360,000); inhibition, % at 10.7 µM; Protein S100-A4 (Homo sapiens), P26447; AID 652163, 2013;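 active means mean inhibition of at least 70% across replicates, with every replicate also reaching that level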
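Test system: S100A4 monomer protein; Medium: HEPES pH 7.2 with CaCl2, KCl, NaCl, DTT, Triton; Probe or stimulus: TAMRA-labelled myosin IIA heavy-chain peptide probe, 5 nM; Doses: one dose per compound; Times: polarization read 5 min after assay mix addition, stable 5–60 min; Benchmarks: neutral control DMSO, positive control TFP.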
PDI turbidity: inhibitors of human PDI, primary screen, biochemical, turbidity, single point, plate reader. PDI insulin aggregation turbidity, A650, 90 min. inhibition, % at 10 µM. actives 0.052% (n = 350,000). AID 588391, 2011;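 active means mean inhibition across replicates of 30% or more, whatever share of single replicates reach that level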
ERp5 block: inhibitors of ERp5-driven insulin aggregation, primary screen, biochemical, turbidity, absorbance 650 nm, single point. Protein disulfide-isomerase A6 (Homo sapiens), Q15084. 90 min. inhibition, % at 9.99 µM. actives 0.05% (n = 350,000);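 active means mean replicate inhibition above about 25%, with every replicate also reaching it, limit read from the data, passing the limit was not always enough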
RAD54 inh: inhibitors of human RAD54 branch migration, primary screen, biochemical, fluorescence, single point; DNA repair and recombination protein RAD54-like (Homo sapiens), Q92698; RAD54 Holliday junction branch migration, FAM/BHQ fluorescence; inhibition, % at 10.4 µM; actives 0.14% (n = 360,000); AID 602329, 2012;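 active means mean normalized replicate activity at least 40 and at least half of replicates scoring 40 or more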;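 further: inhibitors cause a drop in the FAM fluorescence signal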
Target sequence (Q92698 whole entry, looked up): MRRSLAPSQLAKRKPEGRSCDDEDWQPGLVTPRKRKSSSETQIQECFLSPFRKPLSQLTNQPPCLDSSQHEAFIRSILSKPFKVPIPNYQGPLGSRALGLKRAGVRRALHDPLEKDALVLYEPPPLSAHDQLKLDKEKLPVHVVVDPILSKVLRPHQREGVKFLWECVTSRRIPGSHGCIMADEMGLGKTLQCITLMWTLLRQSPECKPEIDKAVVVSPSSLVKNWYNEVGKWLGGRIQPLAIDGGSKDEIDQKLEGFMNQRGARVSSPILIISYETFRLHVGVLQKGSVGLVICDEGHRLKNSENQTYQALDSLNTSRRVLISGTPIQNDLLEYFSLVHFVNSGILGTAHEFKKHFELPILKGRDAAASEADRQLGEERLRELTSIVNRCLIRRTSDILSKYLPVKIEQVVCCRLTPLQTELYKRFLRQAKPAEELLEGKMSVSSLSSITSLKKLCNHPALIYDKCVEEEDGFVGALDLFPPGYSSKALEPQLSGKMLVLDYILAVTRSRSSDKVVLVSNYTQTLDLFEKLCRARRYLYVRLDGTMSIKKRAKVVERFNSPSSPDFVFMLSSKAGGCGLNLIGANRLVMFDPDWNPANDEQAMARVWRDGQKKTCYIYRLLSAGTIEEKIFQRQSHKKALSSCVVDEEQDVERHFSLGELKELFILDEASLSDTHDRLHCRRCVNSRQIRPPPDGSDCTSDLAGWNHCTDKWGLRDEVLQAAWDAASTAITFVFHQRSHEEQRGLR
Of the large screens only hits and unclear results are named; the others gave an inactive call. This is a sample that favours compounds with a hit; in the whole collection about 0.44% have one here.

O=C(C[C@H]1CC[C@H]2[C@@H](COC[C@@H](O)CN2S(=O)(=O)c2ccccc2)O1)NCCN1CCCCC1	none (no result: PDI turbidity)
COc1ccc(C2c3ccc(O)cc3Oc3ncn(CCN4CCOCC4)c(=N)c32)cc1OC (stereo unspecified)	PDI turbidity 54
Cc1c(O)ccc2c(CN3CCN(CCO)CC3)cc(=O)oc12	PDI turbidity 53 (no result: PglD DTNB, S100A4 inh HTS, ERp5 block, RAD54 inh)
COc1ccc2c3c([nH]c2c1)[C@H](CO)N(C(=O)CN(C)C)CC31CCN(CC2CCCC2)CC1	ERp5 block 74 (no result: PglD DTNB, FN deposit inh, PDI turbidity, RAD54 inh)
C[C@H](CO)N1C[C@H](C)[C@@H](CN(C)C(=O)Nc2ccc3c(c2)OCO3)Oc2ccc(NC(=O)Nc3ccc(C(F)(F)F)cc3)cc2CC1=O	none (no result: PglD DTNB, FN deposit inh, PDI turbidity, RAD54 inh)
NC1=C(Cl)C(=O)c2ccc(S(N)(=O)=O)cc2C1=O	FN deposit inh 31
Cc1c(C)[n+](=O)c2c(n1[O-])CCC2	none (no result: FN deposit inh, S100A4 inh HTS, ERp5 block)
COc1cccc(S(=O)(=O)N2CC3(CN(C(=O)Nc4cccc(F)c4)[C@H](CO)c4[nH]c5cc(OC)ccc5c43)C2)c1	ERp5 block 69 (no result: PglD DTNB, FN deposit inh, PDI turbidity, RAD54 inh)
COc1cccc(CN2CC3(CN(C)C3)c3c([nH]c4cc(OC)ccc34)[C@@H]2CO)c1	S100A4 inh HTS 116 (no result: PglD DTNB, FN deposit inh, PDI turbidity, RAD54 inh)
Cc1ccc(-c2cc(-c3ccco3)c3c(N)c(C(=O)NN)oc3n2)cc1	none (no result: PglD DTNB, RAD54 inh)
Clc1ccc2c(NCCNC3CCCCC3)ccnc2c1	none
COc1ccc(S(=O)(=O)N2CC[C@@H]3[C@H]2c2cc(-c4ccc(C#N)cc4)ccc2N[C@@H]3CO)cc1	none (no result: PDI turbidity)
O=C1C=CC2(O[C@H](c3ccccc3)[C@@H](c3ccccc3)O2)[C@H](Sc2ccccc2O)C1	FN deposit inh 45 (no result: PglD DTNB, RAD54 inh)
COc1cccc(-c2nc(N3CCN(c4ccccc4)CC3)c3ccccc3n2)c1O	none (no result: FN deposit inh, S100A4 inh HTS, ERp5 block)
Cc1noc(C)c1S(=O)(=O)N(C)C[C@H]1Oc2ccc(NC(=O)C3CC3)cc2CC(=O)N([C@@H](C)CO)C[C@@H]1C	none (no result: FN deposit inh, PDI turbidity)
COc1cc2nc(Nc3ccc(C)c(C)c3)nc(N)c2cc1OC	none
COCCCNc1nc(N)c([N+](=O)[O-])c(Nc2cc(OC)ccc2OC)n1	none
Cc1ccc(S(=O)(=O)N(C)C[C@@H]2Oc3ccc(NC(=O)Nc4c(C)noc4C)cc3CC(=O)N([C@@H](C)CO)C[C@@H]2C)cc1	RAD54 inh 55 (no result: FN deposit inh, PDI turbidity)
CCCCC(=O)OC1CCC2C3CCc4cc(O)ccc4C3CCC12C (stereo unspecified)	PDI turbidity 71
C[C@H](CO)N1C[C@H](C)[C@H](CN(C)S(=O)(=O)c2ccc(Cl)cc2)Oc2ccc(NC(=O)NC3CCCCC3)cc2CC1=O	none (no result: FN deposit inh, PDI turbidity)
COc1ccc(C2c3ccc4ccccc4c3Oc3ncn(CCN4CCOCC4)c(=N)c32)cc1 (stereo unspecified)	none (no result: FN deposit inh, S100A4 inh HTS, ERp5 block)
O=C(C[C@@H]1CC[C@@H]2[C@H](COC[C@@H](O)CN2S(=O)(=O)c2ccccc2)O1)NCCN1CCCC1	ERp5 block 43 (no result: PglD DTNB, PDI turbidity, RAD54 inh)
Nc1cccc2nc3ccccc3cc12	RAD54 inh 106 (no result: ERp5 block)
O=C(O)C1C(c2ccccc2)C(C(=O)Oc2ccc(O)cc2)C1c1ccccc1 (stereo unspecified)	PDI turbidity 46 (no result: S100A4 inh HTS, ERp5 block)
O=C(Nc1cccc(F)c1)N[C@@H]1CC[C@H](CCNS(=O)(=O)c2cccc(Cl)c2)O[C@H]1CO	none (no result: FN deposit inh, PDI turbidity)
CCn1c(N)nc2c1c(=O)n(C)c(=O)n2C	none
